Laboratory results as given in ChEMBL document CHEMBL2176870 (J Med Chem, 2012).
Converted amounts (≈) assume the structure as drawn. The source made the active and inactive calls. The calls are words filed in the database; no cut-off is given here.

Assays:
[1] = system: Neisseria gonorrhoeae; assay: Antibacterial activity against Neisseria gonorrhoeae; type: functional
[2] = Inhibition of cytochrome P450; type: ADME
[3] = system: Rattus norvegicus; assay: Toxicity in rat assessed as effect on central nervous system and respiratory functions up to 200 mg/kg, iv; type: organism-based; parameters: dose 200 mg/kg, route intravenous; conditions: in vivo
Summary of the method: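 Safety pharmacology in rats given single iv injections up to 200 mg/kg. Clinical signs, central nervous system effects and respiratory function were monitored.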

[4] = system: Staphylococcus aureus; assay: Antibacterial activity against methicillin-resistant Staphylococcus aureus NRS384; type: functional
Summary of the method: (§1)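 CLSI broth microdilution: serial 2-fold dilutions from 0.06 to 64 μg/mL in cation-adjusted Mueller–Hinton broth, inoculum 5 × 10^5 CFU/mL, 35 °C for 18 h. MIC is the lowest concentration with no visible growth.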

[5] = Plasma clearance in Sprague-Dawley rat plasma at 2 x 50 mg/kg, iv; type: ADME, organism-based; parameters: dose 50 mg/kg, route intravenous
[6] = system: Staphylococcus aureus; assay: Antibacterial activity against methicillin-resistant Staphylococcus aureus; type: functional
[7] = system: Canis familiaris; assay: Toxicity in beagle dog assessed as clinical signs of toxicity up to 100 mg/kg, iv; type: organism-based, Canis lupus familiaris; parameters: dose 100 mg/kg, route intravenous; conditions: in vivo
Summary of the method: (§2)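 Beagle dogs given single iv infusions up to 100 mg/kg. Clinical signs and cardiovascular function, including QT interval, were monitored.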

[8] = system: Staphylococcus epidermidis; assay: Antibacterial activity against methicillin-resistant Staphylococcus epidermidis; type: functional
[9] = Cmax in Sprague-Dawley rat brain at 2 x 50 mg/kg, iv; type: ADME, organism-based; parameters: dose 50 mg/kg, route intravenous
Summary of the method: (§3)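 Female Sprague–Dawley rats given two iv doses of 50 mg/kg. Levels measured in plasma, liver, kidney, brain, heart and lung. Cmax reported as ng/g for tissue and ng/mL for plasma; AUC(0–∞) as ng·h/mL. Half-life is the terminal elimination value.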

[10] = system: Staphylococcus aureus; assay: Antibacterial activity against methicillin-resistant Staphylococcus aureus NRS384 assessed as killing activity at 600 to 1200 mg q6h with prolonged infusion of 2 hrs; type: functional, organism-based
[11] = Terminal elimination half life in Sprague-Dawley rat lung at 2 x 50 mg/kg, iv; type: ADME, organism-based; parameters: dose 50 mg/kg, route intravenous; conditions: read-out: beta t1/2 (converted); summary of the method: as §3
[12] = AUC (0 to infinity) in Sprague-Dawley rat plasma at 2 x 50 mg/kg, iv; type: ADME, organism-based; parameters: time infinity, dose 50 mg/kg, route intravenous; summary of the method: as §3
[13] = Thermodynamic aqueous solubility of the compound at pH 7.4; type: physicochemical; conditions: buffer, read-out: Therm_solubility
[14] = Cmax in Sprague-Dawley rat kidney at 2 x 50 mg/kg, iv; type: ADME, organism-based; parameters: dose 50 mg/kg, route intravenous; summary of the method: as §3
[15] = biological target: T1, Enoyl-[acyl-carrier-protein] reductase [NADPH] FabI (Staphylococcus aureus, UniProt Q6GI75); assay: Inhibition of Staphylococcus aureus recombinant FabI using trans-2-octenoyl N-acetylcysteamine thioester as substrate preincubated for 60 mins
T1 sequence (Q6GI75 whole entry): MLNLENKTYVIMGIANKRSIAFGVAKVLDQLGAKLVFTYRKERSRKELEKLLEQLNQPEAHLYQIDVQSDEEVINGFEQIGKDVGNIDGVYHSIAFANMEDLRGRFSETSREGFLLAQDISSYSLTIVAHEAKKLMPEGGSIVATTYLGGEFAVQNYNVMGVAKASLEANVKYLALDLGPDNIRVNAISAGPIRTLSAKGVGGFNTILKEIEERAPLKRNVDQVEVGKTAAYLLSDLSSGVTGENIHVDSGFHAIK
Summary of the method: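 Recombinant S. aureus FabI (2 nM) in 50 mM ADA pH 6.5, 1 mM DTT, 0.006% Triton X-100, 50 mM NaCl. Preincubated 60 min at room temperature with 40 μM NADPH, 10 μM NADP+ and inhibitor in DMSO. Reaction started with 100 μM t-o-NAC. Inhibition versus untreated samples; IC50 by Langmuir fit.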

[16] = Terminal elimination half life in Sprague-Dawley rat brain at 2 x 50 mg/kg, iv; type: ADME, organism-based; parameters: dose 50 mg/kg, route intravenous; conditions: read-out: beta t1/2 (converted); summary of the method: as §3
[17] = Terminal elimination half life in Sprague-Dawley rat kidney at 2 x 50 mg/kg, iv; type: ADME, organism-based; parameters: dose 50 mg/kg, route intravenous; conditions: read-out: beta t1/2 (converted); summary of the method: as §3
[18] = Thermodynamic aqueous solubility of the compound in 20% hydroxypropyl-beta-cyclodextrin; type: physicochemical; conditions: 20% hydroxypropyl-beta-cyclodextrin in water; read-out: Therm_solubility
Summary of the method: (§4)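 Solubility measured in an aqueous solution containing 20% hydroxypropyl-β-cyclodextrin together with 1–5% glucose.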

[19] = system: Moraxella catarrhalis; assay: Antibacterial activity against Moraxella catarrhalis; type: functional
[20] = system: Staphylococcus aureus; assay: Antibacterial activity against community acquired methicillin-resistant Staphylococcus aureus; type: functional
[21] = Toxicity in iv dosed rat; type: organism-based; conditions: in vivo
Summary of the method: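 Rats given a single intravenous dose for maximum tolerated dose. A separate 2-week study used twice-daily intravenous dosing, with NOAEL set from clinical findings and macroscopic and microscopic examination. Safety pharmacology used single intravenous injections up to 200 mg/kg, assessing central nervous system and respiratory functions.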

[22] = system: Staphylococcus aureus; assay: Antibacterial activity against methicillin-resistant Staphylococcus aureus NRS385; type: functional; summary of the method: as §1
[23] = Thermodynamic aqueous solubility of the compound in 1 to 5% of glucose; type: physicochemical; conditions: 1 to 5% glucose in water; read-out: Therm_solubility; summary of the method: as §4
[24] = system: Staphylococcus aureus; assay: Antibacterial activity against methicillin-resistant Staphylococcus aureus NRS382; type: functional; summary of the method: as §1
[25] = system: Proteus mirabilis; assay: Antibacterial activity against Proteus mirabilis; type: functional
[26] = Cmax in Sprague-Dawley rat plasma at 2 x 50 mg/kg, iv; type: ADME, organism-based; parameters: dose 50 mg/kg, route intravenous; summary of the method: as §3
[27] = system: Haemophilus influenzae; assay: Antibacterial activity against Haemophilus influenzae; type: functional
[28] = Cmax in Sprague-Dawley rat lung at 2 x 50 mg/kg, iv; type: ADME, organism-based; parameters: dose 50 mg/kg, route intravenous; summary of the method: as §3
[29] = system: Staphylococcus aureus; assay: Antibacterial activity against methicillin-resistant Staphylococcus aureus NRS382 infected in Swiss mouse; type: functional
Summary of the method: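 Murine lethal systemic infection by intraperitoneal MRSA challenge. A single subcutaneous dose was given 5 min after infection.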

[30] = biological target: Albumin (Homo sapiens, UniProt P02768); assay: Binding affinity to human serum albumin; type: ADME; conditions: isolated protein
Albumin, sequence (P02768 whole entry): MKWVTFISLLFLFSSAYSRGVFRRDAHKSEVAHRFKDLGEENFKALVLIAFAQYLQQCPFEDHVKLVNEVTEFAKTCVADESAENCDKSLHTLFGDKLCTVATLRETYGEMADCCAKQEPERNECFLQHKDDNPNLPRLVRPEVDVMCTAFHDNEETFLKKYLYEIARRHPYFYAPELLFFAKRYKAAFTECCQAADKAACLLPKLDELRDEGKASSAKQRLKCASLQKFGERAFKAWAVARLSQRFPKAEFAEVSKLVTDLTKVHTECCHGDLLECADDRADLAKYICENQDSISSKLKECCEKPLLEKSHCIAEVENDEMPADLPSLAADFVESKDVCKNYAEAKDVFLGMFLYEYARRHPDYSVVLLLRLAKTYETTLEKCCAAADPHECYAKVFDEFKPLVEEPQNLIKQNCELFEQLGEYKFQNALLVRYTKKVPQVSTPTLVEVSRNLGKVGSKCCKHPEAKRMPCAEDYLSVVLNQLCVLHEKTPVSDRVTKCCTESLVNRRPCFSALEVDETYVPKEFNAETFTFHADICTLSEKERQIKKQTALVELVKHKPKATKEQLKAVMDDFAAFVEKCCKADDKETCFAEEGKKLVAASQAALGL

[31] = system: Neisseria meningitidis; assay: Antibacterial activity against Neisseria meningitidis; type: functional
[32] = Terminal elimination half life in Sprague-Dawley rat heart at 2 x 50 mg/kg, iv; type: ADME, organism-based; parameters: dose 50 mg/kg, route intravenous; conditions: read-out: beta t1/2 (converted); summary of the method: as §3
[33] = Cytotoxicity against human HepG2 cells; type: cell-based; conditions: read-out: ED50 (the source's name)
[34] = system: Escherichia coli; assay: Antibacterial activity against Escherichia coli; type: functional
[35] = system: Enterococcus faecalis; assay: Antibacterial activity against Enterococcus faecalis ATCC 29212 after 18 hrs by broth microdilution method; type: functional; conditions: ATCC 29212, 18 h
Summary of the method: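 CLSI broth microdilution with serial 2-fold dilutions from 0.06 to 64 μg/mL. Cation-adjusted Mueller–Hinton broth, inoculum 5 × 10^5 CFU/mL, incubated at 35 °C for 18 h. MIC taken as the lowest concentration with no visible growth.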

[36] = AUC (0 to infinity) in Sprague-Dawley rat brain at 2 x 50 mg/kg, iv; type: ADME, organism-based; parameters: time infinity, dose 50 mg/kg, route intravenous; summary of the method: as §3
[37] = system: Escherichia coli; assay: Antibacterial activity against Escherichia coli C7 after 18 hrs by broth microdilution method; type: functional; conditions: C7, 18 h
[38] = AUC (0 to infinity) in Sprague-Dawley rat heart at 2 x 50 mg/kg, iv; type: ADME, organism-based; parameters: time infinity, dose 50 mg/kg, route intravenous; summary of the method: as §3
[39] = Terminal elimination half life in Sprague-Dawley rat plasma at 2 x 50 mg/kg, iv; type: ADME, organism-based; parameters: dose 50 mg/kg, route intravenous; conditions: read-out: beta t1/2 (converted); summary of the method: as §3
[40] = AUC (0 to infinity) in Sprague-Dawley rat liver at 2 x 50 mg/kg, iv; type: ADME, organism-based; parameters: time infinity, dose 50 mg/kg, route intravenous; summary of the method: as §3
[41] = system: Canis familiaris; assay: Toxicity in beagle dog assessed as cardiovascular functions up to 100 mg/kg, iv; type: organism-based, Canis lupus familiaris, Heart; parameters: dose 100 mg/kg, route intravenous; conditions: in vivo; summary of the method: as §2
[42] = system: Staphylococcus haemolyticus; assay: Antibacterial activity against methicillin-resistant Staphylococcus haemolyticus; type: functional

## CCc1cc(O)c(Oc2ccc(C(N)=O)cc2F)cc1F
[1]
  MIC90: 0.25 µg/mL (≈ 0.852 µM)
[2]
  inhibition (INH): Active
[3]
  Activity: Non-toxic
[4]
  MIC: 0.06 µg/mL (≈ 0.205 µM)
[5]
  clearance: 107 mL/min/kg
[6]
  MIC90: 0.12 µg/mL (≈ 0.409 µM)
[7]
  Activity: Non-toxic
[8]
  MIC90: 2 µg/mL (≈ 6.82 µM)
[9]
  Cmax: 37800 ng/g
[10]
  Activity: Active
[11]
  half-life: 5.9 h
[12]
  AUC(0-inf): 13900 ng·h/mL
[13]
  solubility thermodynamic: 0.02 mg/mL (≈ 68.2 µM)
[14]
  Cmax: 63000 ng/g
[15]
  IC50: 12 nM
[16]
  half-life: 4.2 h
[17]
  half-life: 8.5 h
[18]
  solubility thermodynamic: 11.3 mg/mL (≈ 38500 µM)
[19]
  MIC90: 2 µg/mL (≈ 6.82 µM)
[20]
  MIC90: ≤ 0.03 µg/mL
[21]
  MTD: > 200 mg/kg
[22]
  MIC: 0.06 µg/mL (≈ 0.205 µM)
[23]
  solubility thermodynamic: 11.3 mg/mL (≈ 38500 µM)
[24]
  MIC: 0.06 µg/mL (≈ 0.205 µM)
[25]
  MIC90: 2 µg/mL (≈ 6.82 µM)
[26]
  Cmax: 30400 ng/mL
[27]
  MIC90: 0.5 µg/mL (≈ 1.7 µM)
[28]
  Cmax: 28900 ng/g
[29]
  ED50: 19.3 mg/kg
[30]
  Activity: 95%
[31]
  MIC90: 0.25 µg/mL (≈ 0.852 µM)
[32]
  half-life: 5 h
[33]
  CC50: > 32 µg/mL
[34]
  MIC90: 1 µg/mL (≈ 3.41 µM)
[35]
  MIC: > 32 µg/mL
[36]
  AUC(0-inf): 27600 ng·h/mL
[37]
  MIC: 0.5 µg/mL (≈ 1.7 µM)
[38]
  AUC(0-inf): 23900 ng·h/mL
[39]
  half-life: 4.9 h
[40]
  AUC(0-inf): 105000 ng·h/mL
[41]
  Activity: Non-toxic
[42]
  MIC90: 0.5 µg/mL (≈ 1.7 µM)
